Test results: ChEMBL document CHEMBL3233000, “Cytotoxic ent-kaurane diterpenoids from Isodon wikstroemioides” (J Nat Prod, 2014)

Experiments:
Type in all cases: functional, cell-based
[1] = tested on: RAW264.7; assay: Inhibition of nitric oxide production in LPS-stimulated mouse RAW264.7 cells after 18 hrs by griess reagent based plate reader analysis; conditions: RAW264.7, 18 h
How it was run: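 RAW264.7 macrophages seeded at 2 × 10^5 cells/well. Treated with serial dilutions (top concentration 25 μM), then stimulated with LPS 1 μg/mL for 18 h. Supernatant NO measured with Griess reagents, absorbance 550 nm. MG-132 was the positive control. Viability was checked in parallel by MTT (595 nm) to exclude cytotoxic interference.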

[2] = tested on: MCF7; assay: Cytotoxicity against human MCF7 cells assessed as growth inhibition after 48 hrs by MTS assay; conditions: MCF7, 48 h
How it was run: (§1)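 Cell lines from ATCC, grown in RPMI-1640 or DMEM with 10% FBS at 37 °C, 5% CO2. Cells seeded, incubated 12 h at 37 °C, then screened at 40 μM for 48 h with MTS read-out. Where growth inhibition reached 50%, retested at 0.064, 0.32, 1.6, 8 and 40 μM in triplicate. Cisplatin and paclitaxel were positive controls. IC50 by Reed and Muench method.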

[3] = tested on: HL-60; assay: Cytotoxicity against human HL60 cells assessed as growth inhibition after 48 hrs by MTS assay; conditions: HL-60, 48 h; how it was run: as §1
[4] = tested on: SMMC-7721; assay: Cytotoxicity against human SMMC7721 cells assessed as growth inhibition after 48 hrs by MTS assay; conditions: SMMC-7721, 48 h; how it was run: as §1
[5] = tested on: SW480; assay: Cytotoxicity against human SW480 cells assessed as growth inhibition after 48 hrs by MTS assay; conditions: SW480, 48 h; how it was run: as §1
[6] = tested on: A549; assay: Cytotoxicity against human A549 cells assessed as growth inhibition after 48 hrs by MTS assay; conditions: A549, 48 h; how it was run: as §1

Row | IC50 [1] [µM] | Compound | IC50 [2] [µM] | IC50 [3] [µM] | IC50 [4] [µM] | IC50 [5] [µM] | IC50 [6] [µM]
1 | 3.5 | C=C1C(=O)[C@]23C[C@H]1[C@@H](O)C[C@H]2[C@]1(C)CCC[C@](C)(CO)[C@H]1C[C@H]3O | 4.9 | 3.6 | 4 | 1.4 | 4.4
2 | 3.3 | C=C1C(=O)[C@]23C[C@H]1C[C@H](OC(C)=O)[C@H]2[C@]1(C)[C@@H](OC(C)=O)C[C@H](O)C(C)(C)[C@H]1C(=O)[C@@H]3OC(C)=O [ADENANTHIN] | 2.8 | 3.6 | 4 | 2 | 3.3
3 | 23.9 | C=C1[C@H]2C[C@@]3(CC[C@@H]4[C@@](C)(CO)CCC[C@@]4(C)[C@@H]3C[C@@H]2O)[C@@H]1O | > 10 | > 10 | > 10 | > 10 | > 10
4 | 16.5 | C=C1C(=O)[C@@]23[C@H](O)C[C@@H]4[C@@](C)(CO)CCC[C@@]4(C)[C@@H]2C[C@H](O)[C@@H]1[C@H]3OC(C)=O | > 10 | > 10 | > 10 | 8.6 | > 10
